The text below walks through data of article PMC9380726 (ACS Pharmacology & Translational Science, 2022).

The format of data set [1] is in vivo. The conditions noted are these: rat, plasma, iv, 20 nmol/kg. The method, boiled down:
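Sprague–Dawley rats (200–300 g) were dosed at 20 nmol/kg i.v. or s.c. Blood (200 µL) was drawn at 2, 6, 10, 24, 30 and 48 h, processed to plasma, extracted and analysed by UPLC-MS. Quantification used a calibration curve from spiked plasma, and parameters came from non-compartmental analysis. Groups were n = 4 for s.c., and n = 3 or 1 for i.v.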

The conditions of data set [2]: after i.v. administration; cited from earlier work.
The conditions of data set [3]: in rats; cited from earlier work.
A short description of data set [4]: PET imaging of 89Zr tracer, 17 MBq/kg. The data set is classed as in vivo, rat. The method, boiled down:
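Sprague–Dawley rats (200–300 g) received the 89Zr tracer (formulated at 5 MBq/nmol) i.v. or s.c. at 17 MBq/kg (3 nmol/kg). They were PET-imaged under 2–3% isoflurane/O2 at 4, 8, 24, 72 and 168 h, with a 350–650 keV window. Scans ran 15 min (4, 8 h), 20 min (24 h), 30 min (72 h) and 60 min (168 h), followed by a 323 s Co-57 transmission scan for attenuation correction. Images were decay-corrected to injection and reported as %ID/g.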

Like-named read-outs stand apart in the source and are kept apart here.

For `CC[C@H](C)[C@H](NC(=O)[C@H](Cc1ccccc1)NC(=O)[C@H](CCC(=O)O)NC(=O)[C@H](CCCNC(=N)N)NC(=O)[C@H](C)NC(=O)[C@H](C)NC(=O)[C@H](CCC(N)=O)NC(=O)[C@H](CCC(=O)O)NC(=O)[C@H](CCC(=O)O)NC(=O)[C@H](CC(C)C)NC(=O)[C@H](Cc1ccc(O)cc1)NC(=O)[C@H](CO)NC(=O)[C@H](CO)NC(=O)[C@@H](NC(=O)[C@H](CC(=O)O)NC(=O)[C@H](CO)NC(=O)[C@@H](NC(=O)[C@H](Cc1ccccc1)NC(=O)[C@@H](NC(=O)CNC(=O)[C@H](CCC(=O)O)NC(=O)[C@H](C)NC(=O)CCc1c[nH]cn1)[C@@H](C)O)[C@@H](C)O)C(C)C)C(=O)N[C@@H](C)C(=O)N[C@@H](Cc1c[nH]c2ccccc12)C(=O)N[C@@H](CC(C)C)C(=O)N[C@H](C(=O)N[C@@H](CCCNC(=N)N)C(=O)NCC(=O)N[C@@H](CCCNC(=N)N)C(=O)N[C@@H](CCCCNC(=O)COCCOCCNC(=O)COCCOCCNC(=O)CC[C@H](NC(=O)CCCCCCCCCCCCCCCCC(=O)O)C(=O)O)C(=O)NCC(=O)NCC(=O)N[C@@H](CO)C(=O)N[C@@H](CCCCNc1c(NCCCCCN(O)C(=O)CCC(=O)NCCCCCN(O)C(=O)CCC(=O)NCCCCCN(O)C(C)=O)c(=O)c1=O)C(=O)O)C(C)C` [compound 2], in data set [1], the half-life – broadly, the time needed for the level to fall by half in the phase considered – is 8.4 h. On to semaglutide, for which, in data set [2], the half-life was 7 to 12 h. Also, the plasma metabolite exposures in data set [3] is 1–7%.

Take `CC[C@H](C)[C@H](NC(=O)[C@H](Cc1ccccc1)NC(=O)[C@H](CCC(=O)O)NC(=O)[C@H](CCCNC(=N)N)NC(=O)[C@H](C)NC(=O)[C@H](C)NC(=O)[C@H](CCC(N)=O)NC(=O)[C@H](CCC(=O)O)NC(=O)[C@H](CCC(=O)O)NC(=O)[C@H](CC(C)C)NC(=O)[C@H](Cc1ccc(O)cc1)NC(=O)[C@H](CO)NC(=O)[C@H](CO)NC(=O)[C@@H](NC(=O)[C@H](CC(=O)O)NC(=O)[C@H](CO)NC(=O)[C@@H](NC(=O)[C@H](Cc1ccccc1)NC(=O)[C@@H](NC(=O)CNC(=O)[C@H](CCC(=O)O)NC(=O)[C@H](C)NC(=O)CCc1c[nH]cn1)[C@@H](C)O)[C@@H](C)O)C(C)C)C(=O)N[C@@H](C)C(=O)N[C@@H](Cc1c[nH]c2ccccc12)C(=O)N[C@@H](CC(C)C)C(=O)N[C@H](C(=O)N[C@@H](CCCNC(=N)N)C(=O)NCC(=O)N[C@@H](CCCNC(=N)N)C(=O)N[C@@H](CCCCNC(=O)COCCOCCNC(=O)COCCOCCNC(=O)CC[C@H](NC(=O)CCCCCCCCCCCCCCCCC(=O)O)C(=O)O)C(=O)NCC(=O)NCC(=O)N[C@@H](CO)C(=O)N[C@@H](CCCCNc1c(NCCCCCN(O)C(=O)CCC(=O)NCCCCCN(O)C(=O)CCC(=O)NCCCCCN(O)C(C)=O)c(=O)c1=O)C(=O)O)C(C)C` [[89Zr]2, metal not drawn]: the “initial dose trapped in the subcutis” value in data set [4] (PET, s.c., after 168 h) came to 10%. Moreover, in data set [4] (rat, kidney, iv, 3 nmol/kg, total radioactivity), the tissue uptake – broadly, the percentage of the injected dose found per gram of tissue – at 168 h was roughly 7 %ID/g.
